Measurements taken from the M2OR odorant receptor database.
Residue numbers refer to the chain shown, from its start.

How the values were obtained:
Settings in all cases: stereoisomer not certain
[1] = system: O52J3 T77A V128I Q141L
In short: (§1)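 Transient luciferase assays in mammalian cell lines were common, though methods varied by source. The values come from published papers and their supplementary material, with extra details from the original authors when needed. Responsive refers to a measured signal the original authors judged statistically different from baseline, and non-responsive (inactive) to the remainder.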

[2] = system: T1, O52K1 A119T A149T
T1 sequence (whole entry): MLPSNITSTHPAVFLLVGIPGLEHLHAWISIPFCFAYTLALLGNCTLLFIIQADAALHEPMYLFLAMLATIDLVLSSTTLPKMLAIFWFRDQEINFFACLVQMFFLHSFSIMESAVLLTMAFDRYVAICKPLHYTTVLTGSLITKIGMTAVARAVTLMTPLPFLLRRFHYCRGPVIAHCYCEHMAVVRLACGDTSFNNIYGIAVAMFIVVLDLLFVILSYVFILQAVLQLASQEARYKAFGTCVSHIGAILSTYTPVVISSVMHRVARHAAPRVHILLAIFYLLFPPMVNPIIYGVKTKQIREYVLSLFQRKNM
In short: as §1

[3] = system: T2, O52K1 Q52R
T2 sequence (whole entry): T1 sequence (whole entry) with Q52R, T119A, T149A
In short: as §1

[4] = system: T3, O52L1
T3 sequence (whole entry): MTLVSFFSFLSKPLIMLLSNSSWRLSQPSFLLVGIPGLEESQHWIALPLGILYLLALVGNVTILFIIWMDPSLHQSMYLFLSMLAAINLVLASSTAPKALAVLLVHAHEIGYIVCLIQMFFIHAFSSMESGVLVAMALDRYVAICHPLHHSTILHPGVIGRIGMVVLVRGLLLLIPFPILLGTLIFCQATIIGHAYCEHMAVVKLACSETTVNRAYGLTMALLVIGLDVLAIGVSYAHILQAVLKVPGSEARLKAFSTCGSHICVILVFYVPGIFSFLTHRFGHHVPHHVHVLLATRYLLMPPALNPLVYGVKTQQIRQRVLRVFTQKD
In short: as §1

[5] = system: T4, O52M1 S305R
T4 sequence (whole entry): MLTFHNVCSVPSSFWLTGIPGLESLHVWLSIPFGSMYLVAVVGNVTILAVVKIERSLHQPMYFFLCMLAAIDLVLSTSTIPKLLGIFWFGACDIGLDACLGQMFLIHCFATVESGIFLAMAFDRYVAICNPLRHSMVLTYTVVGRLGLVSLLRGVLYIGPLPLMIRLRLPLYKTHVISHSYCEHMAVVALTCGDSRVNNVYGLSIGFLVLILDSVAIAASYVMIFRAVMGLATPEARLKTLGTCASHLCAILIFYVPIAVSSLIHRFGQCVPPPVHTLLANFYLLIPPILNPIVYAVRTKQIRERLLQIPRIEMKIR
In short: as §1

[6] = system: T5, O52N1 R167C F247I
T5 sequence (whole entry): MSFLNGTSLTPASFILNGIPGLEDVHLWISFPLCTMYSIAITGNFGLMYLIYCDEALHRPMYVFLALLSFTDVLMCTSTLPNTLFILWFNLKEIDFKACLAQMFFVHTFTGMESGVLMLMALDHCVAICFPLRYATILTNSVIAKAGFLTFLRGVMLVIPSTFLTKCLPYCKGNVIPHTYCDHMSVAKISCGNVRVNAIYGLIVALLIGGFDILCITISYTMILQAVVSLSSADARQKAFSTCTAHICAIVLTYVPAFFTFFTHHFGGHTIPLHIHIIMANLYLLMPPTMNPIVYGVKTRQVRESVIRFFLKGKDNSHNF
In short: as §1

[7] = system: T6, O52N2 S249A H264R
T6 sequence (whole entry): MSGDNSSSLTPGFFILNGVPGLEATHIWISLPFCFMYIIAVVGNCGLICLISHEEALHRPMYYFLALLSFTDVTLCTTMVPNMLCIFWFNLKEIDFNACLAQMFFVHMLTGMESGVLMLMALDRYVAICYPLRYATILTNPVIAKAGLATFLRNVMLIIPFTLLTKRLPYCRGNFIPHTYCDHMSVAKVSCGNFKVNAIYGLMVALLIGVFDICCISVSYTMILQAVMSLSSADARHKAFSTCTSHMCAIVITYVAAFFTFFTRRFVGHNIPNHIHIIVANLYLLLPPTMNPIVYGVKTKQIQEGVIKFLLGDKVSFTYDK
In short: as §1

[8] = system: T7, O52W1 H239R L254Q
T7 sequence (whole entry): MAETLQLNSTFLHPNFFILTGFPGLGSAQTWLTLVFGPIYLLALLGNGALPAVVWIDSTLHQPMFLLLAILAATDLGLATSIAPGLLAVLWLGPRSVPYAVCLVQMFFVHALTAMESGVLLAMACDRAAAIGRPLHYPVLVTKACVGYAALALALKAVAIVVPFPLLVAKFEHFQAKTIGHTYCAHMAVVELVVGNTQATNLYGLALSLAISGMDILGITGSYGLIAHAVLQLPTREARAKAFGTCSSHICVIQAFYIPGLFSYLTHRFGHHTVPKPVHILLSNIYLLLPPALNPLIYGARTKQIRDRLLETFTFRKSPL
In short: as §1

[9] = system: T8, O56A3
T8 sequence (whole entry): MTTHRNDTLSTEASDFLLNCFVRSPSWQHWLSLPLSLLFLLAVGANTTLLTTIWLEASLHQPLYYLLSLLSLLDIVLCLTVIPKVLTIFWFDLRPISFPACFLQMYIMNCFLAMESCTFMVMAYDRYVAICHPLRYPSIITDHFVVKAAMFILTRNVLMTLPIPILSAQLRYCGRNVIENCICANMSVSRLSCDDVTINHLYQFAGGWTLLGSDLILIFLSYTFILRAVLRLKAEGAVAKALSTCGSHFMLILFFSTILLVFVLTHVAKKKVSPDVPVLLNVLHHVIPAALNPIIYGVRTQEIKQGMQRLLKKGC
In short: as §1

[10] = system: T9, O56A4 I247A
T9 sequence (whole entry): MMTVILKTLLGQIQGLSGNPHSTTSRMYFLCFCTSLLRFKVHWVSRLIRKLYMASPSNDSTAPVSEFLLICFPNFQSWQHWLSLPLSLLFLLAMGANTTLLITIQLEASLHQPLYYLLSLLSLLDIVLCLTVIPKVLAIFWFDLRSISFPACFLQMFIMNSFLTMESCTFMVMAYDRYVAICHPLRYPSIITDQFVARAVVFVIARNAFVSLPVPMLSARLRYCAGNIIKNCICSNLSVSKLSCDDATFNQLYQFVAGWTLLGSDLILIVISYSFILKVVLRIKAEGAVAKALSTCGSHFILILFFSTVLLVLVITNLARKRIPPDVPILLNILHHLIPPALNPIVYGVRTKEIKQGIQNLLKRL
In short: as §1

[11] = system: T10, O56A4 I247V
T10 sequence (whole entry): T9 sequence (whole entry) with A247V
In short: as §1

[12] = system: T11, O56A4
T11 sequence (whole entry): T9 sequence (whole entry) with A247I
In short: as §1

[13] = system: T12, O56A5 V104L
T12 sequence (whole entry): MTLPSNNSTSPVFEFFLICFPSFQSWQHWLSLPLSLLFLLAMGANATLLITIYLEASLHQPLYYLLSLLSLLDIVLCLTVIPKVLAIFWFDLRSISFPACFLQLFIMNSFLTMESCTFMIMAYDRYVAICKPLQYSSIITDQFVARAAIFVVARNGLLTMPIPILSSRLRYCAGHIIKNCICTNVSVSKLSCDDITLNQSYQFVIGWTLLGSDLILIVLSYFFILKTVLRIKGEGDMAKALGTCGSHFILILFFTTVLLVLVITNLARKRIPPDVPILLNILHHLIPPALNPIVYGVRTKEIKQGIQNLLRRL
In short: as §1

[14] = system: T13, O56B1 C106R L214F
T13 sequence (whole entry): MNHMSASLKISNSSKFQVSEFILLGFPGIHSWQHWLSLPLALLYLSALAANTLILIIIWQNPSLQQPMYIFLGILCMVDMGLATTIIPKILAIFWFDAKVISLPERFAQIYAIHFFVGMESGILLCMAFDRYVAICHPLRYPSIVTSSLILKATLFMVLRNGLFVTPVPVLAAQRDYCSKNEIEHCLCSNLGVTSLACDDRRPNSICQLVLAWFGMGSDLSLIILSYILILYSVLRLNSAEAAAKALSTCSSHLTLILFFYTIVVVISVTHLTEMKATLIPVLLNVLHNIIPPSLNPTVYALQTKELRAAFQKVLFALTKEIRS
In short: as §1

[15] = system: T14, O56B1 L214F
T14 sequence (whole entry): T13 sequence (whole entry) with R106C
In short: as §1

[16] = system: T15, O56B4
T15 sequence (whole entry): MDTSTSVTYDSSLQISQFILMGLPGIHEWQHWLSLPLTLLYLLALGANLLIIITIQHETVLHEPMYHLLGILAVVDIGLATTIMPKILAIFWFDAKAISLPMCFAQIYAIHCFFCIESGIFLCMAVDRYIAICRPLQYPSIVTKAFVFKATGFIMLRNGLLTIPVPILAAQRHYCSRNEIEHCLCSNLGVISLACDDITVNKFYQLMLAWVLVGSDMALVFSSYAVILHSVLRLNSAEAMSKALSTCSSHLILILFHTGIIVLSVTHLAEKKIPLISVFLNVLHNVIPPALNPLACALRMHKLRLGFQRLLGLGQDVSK
In short: as §1

[17] = system: T16, O5AC2
T16 sequence (whole entry): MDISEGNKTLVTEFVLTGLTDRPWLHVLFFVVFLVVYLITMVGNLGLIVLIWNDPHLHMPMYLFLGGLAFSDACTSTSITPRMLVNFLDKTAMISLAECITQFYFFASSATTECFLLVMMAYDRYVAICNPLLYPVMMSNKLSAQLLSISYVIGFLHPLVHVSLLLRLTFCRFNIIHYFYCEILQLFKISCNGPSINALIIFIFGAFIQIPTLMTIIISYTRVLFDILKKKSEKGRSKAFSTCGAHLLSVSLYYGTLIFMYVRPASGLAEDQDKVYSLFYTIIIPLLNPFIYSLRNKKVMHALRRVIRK
In short: as §1

[18] = system: T17, O5AK2 M92I
T17 sequence (whole entry): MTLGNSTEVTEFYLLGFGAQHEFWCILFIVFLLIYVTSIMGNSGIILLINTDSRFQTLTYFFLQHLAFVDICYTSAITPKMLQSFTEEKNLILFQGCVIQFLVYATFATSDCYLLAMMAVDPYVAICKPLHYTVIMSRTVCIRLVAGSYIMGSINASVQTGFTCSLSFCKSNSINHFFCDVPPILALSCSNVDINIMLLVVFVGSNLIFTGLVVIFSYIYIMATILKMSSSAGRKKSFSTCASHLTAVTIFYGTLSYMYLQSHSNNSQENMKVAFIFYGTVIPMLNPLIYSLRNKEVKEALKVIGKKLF
In short: as §1

[19] = system: T18, O5AN1 C142Y L289F
T18 sequence (whole entry): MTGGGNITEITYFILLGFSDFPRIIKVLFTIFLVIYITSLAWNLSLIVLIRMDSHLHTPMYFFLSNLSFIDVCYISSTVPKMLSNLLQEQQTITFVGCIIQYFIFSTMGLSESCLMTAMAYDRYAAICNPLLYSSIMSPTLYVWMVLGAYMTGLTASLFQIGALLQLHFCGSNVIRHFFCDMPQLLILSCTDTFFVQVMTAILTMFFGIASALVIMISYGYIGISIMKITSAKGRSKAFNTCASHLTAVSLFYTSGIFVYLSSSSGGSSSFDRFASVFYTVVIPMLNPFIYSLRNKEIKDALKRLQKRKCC
In short: as §1

[20] = system: T19, O5AN1 L289F
T19 sequence (whole entry): T18 sequence (whole entry) with Y142C
In short: as §1

Measured: odorant receptor agonist call;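 also: active if original authors judged signal statistically different from baseline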

CCC1OC(C)=C(O)C1=O (stereo not drawn)
inactive: [1] | [2] | [3] | [4] | [5] | [6] | [7] | [8] | [9] | [10] | [11] | [12] | [13] | [14] | [15] | [16] | [17] | [18] | [19] | [20]

CC1=NC(C)C(C)S1 (stereo not drawn)
inactive: [1] | [2] | [3] | [4] | [5] | [6] | [7] | [8] | [9] | [10] | [11] | [12] | [13] | [14] | [15] | [16] | [17] | [18] | [19] | [20]

CC1=C(O)C(=O)OC1C (stereo not drawn)
inactive: [1] | [2] | [3] | [4] | [5] | [6] | [7] | [8] | [9] | [10] | [11] | [12] | [13] | [14] | [15] | [16] | [17] | [18] | [19] | [20]

Cc1cnc(C)c(C)n1
inactive: [1] | [2] | [3] | [4] | [5] | [6] | [7] | [8] | [9] | [10] | [11] | [12] | [13] | [14] | [15] | [16] | [17] | [18] | [19] | [20]

CC1=C(O)C(=O)C(C)O1 (stereo not drawn)
inactive: [1] | [2] | [3] | [4] | [5] | [6] | [7] | [8] | [9] | [10] | [11] | [12] | [13] | [14] | [15] | [16] | [17] | [18] | [19] | [20]

CCCCCCC=CCCC=O
inactive: [1] | [2] | [3] | [5] | [6] | [7] | [8] | [9] | [10] | [11] | [13] | [14] | [15] | [16] | [17] | [18] | [19] | [20]

CCC1OC(=O)C(O)=C1C (stereo not drawn)
inactive: [1] | [2] | [3] | [4] | [5] | [6] | [7] | [8] | [9] | [10] | [11] | [12] | [13] | [14] | [15] | [16] | [17] | [18] | [19] | [20]

CCCC(S)CCOC(C)=O (stereo not drawn)
inactive: [1] | [2] | [3] | [4] | [5] | [6] | [7] | [8] | [9] | [10] | [11] | [12] | [13] | [14] | [15] | [16] | [17] | [18] | [19] | [20]
